Assay results of several laboratories.
Compare with care: the assays were run in different laboratories.
Target: Carbonic anhydrase 9 (CA9, Homo sapiens, UniProt Q16790)
Effect on: enzyme activity
Action: inhibitor

NS(=O)(=O)c1ccc(-n2nccc2-c2ccc(N3CCOCC3)cc2)cc1 — Ki: 245 nM
COc1ccc(C(=O)/C=C/c2cccc3ccccc23)cc1S(N)(=O)=O — Ki: 1640 nM
Cc1ccc(C(=O)Nc2ccc(C(=O)Nc3cccc(S(N)(=O)=O)c3)cc2)s1 — IC50: 409 nM
NS(=O)(=O)c1ccc(CCNC2=NS(=O)(=O)c3ccc(Cl)cc3N2)cc1 — Ki (stopped-flow): 37.2 nM
NS(=O)(=O)c1ccc(NC2=NC(=O)/C(=C\c3ccc(O)cc3)S2)cc1 — IC50: 203 nM
COc1ccc(C(=O)/C=C/c2cc3c(cc2Br)OCO3)cc1S(N)(=O)=O — Ki: 8170 nM
Cn1cc(-c2cccc3oc(C(=O)NC4CCCN(CC(=O)Nc5ccc(S(N)(=O)=O)cc5)C4)cc23)nn1 (stereo not shown) — IC50: 30.2 nM
COc1cc(/C=C2/SC(Nc3ccc(S(N)(=O)=O)cc3)=NC2=O)cc(OC)c1OC — IC50: 39.5 nM
NS(=O)(=O)c1ccc(-n2nccc2-c2ccc(N3CCCCC3)cc2)cc1 — Ki: 227 nM
Cc1ccc(-c2ccc(Nc3ccc(S(N)(=O)=O)cc3)nn2)cc1S(=O)(=O)N1CCCCC1 — IC50: 7.94 nM
